# Reference: ChEMBL document CHEMBL5653608 (Br J Pharmacol, 2011)
# Tests used:
# [1] = Inhibition of EFS-induced contraction of human myometrium incubated for 60 mins; format: functional, tissue-based
# Method in brief: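 Human myometrial strips (donors aged 24–76) in a 15 mL Krebs bath at 37°C, under EFS at 15 V, 1.5 ms pulses, 10 s every 100 s, at a submaximal 15 Hz. Antagonist (10 or 100 nM) or vehicle was equilibrated for 60 min. Cumulative butaprost (0.1 nM–10 µM) or PGE2 (0.1 nM–3 µM) was given for at least five EFS responses per concentration. pKB was calculated from same-donor concentration ratios.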
# [2] = Inhibition of EFS-induced contraction of Beagle dog bronchiole; format: functional, tissue-based, Canis lupus familiaris
# [3] = Induction of relaxation in […] C57BL/6 mouse trachea at 0.1 to 30 uM incubated for 30 mins relative to control (reference value: 21.6 +/- 8.8%); format: functional; design: scale not given: the % may be the effect or the level left; settings: dose 0.1-30 µM, 0.5 h
# [4] = Induction of relaxation in forskolin-induced carbachol pre-contracted C57BL/6 mouse trachea incubated for 30 mins; format: functional, tissue-based
# Method in brief: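 Male C57BL/6 tracheal rings at 0.35 g tension in Krebs (95% O2/5% CO2, 37°C). Rings were precontracted with 10 µM carbachol before cumulative half-log PGE2 (0.1 nM–30 µM). Curves were repeated in the same ring after 30 min with 3 nM antagonist or DMSO, and 10 µM forskolin set maximal relaxation. pKB = log(CR−1) − log[B].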
compound,measurement,setting,value
CCCC1([C@H](O)C/C=C/[C@H]2[C@H](O)CC(=O)[C@@H]2CCCCCCC(=O)OC)CCC1 [BUTAPROST],IC50,[1],0.0278 µM
same,EC50,[2],0.139 µM
same,Activity,[3],69.1%
same,EC50,[4],0.893 µM
